Experimental findings from ChEMBL document CHEMBL3091351, “The 3,7-diazabicyclo[3.3.1]nonane scaffold for subtype selective nicotinic acetylcholine receptor (nAChR) ligands. Part 1: the influence of different hydrogen bond acceptor systems on alkyl and (hetero)aryl substituents” (Bioorg Med Chem, 2013) are described below.

The Ki is a dissociation constant, usually derived from enzyme kinetics or from competition with a known ligand. Read a high Ki as a looser hold on the target.

The target in experiment [1] is Neuronal acetylcholine receptor; alpha4/beta2 (Rattus norvegicus, UniProt P09483+P12390). Description: Displacement of [3H]epibatidine from alpha4beta2 nAChR in Sprague-Dawley rat forebrain P2 fraction after 90 mins by liquid scintillation counting analysis. Put shortly: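 Rat forebrain P2 membranes (60 µg protein) in HSS buffer with 0.5 nM (±)-[3H]epibatidine and 6–9 test concentrations. Incubated 90 min at 22 °C; non-specific binding defined with 300 µM (−)-nicotine. Filtered through PEI-presoaked glass fibre filters and counted by liquid scintillation. Run in duplicate to quadruplicate, with 2–10 independent experiments.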
Background: Loss of bound radioactivity is the signal in a displacement assay; it reports binding, not function.

Experiment [2] deals with Neuronal acetylcholine receptor subunit alpha-7 (Rattus norvegicus, UniProt Q05941). Description: Displacement of [3H]methyllycaconitine from alpha7 nAChR in Sprague-Dawley rat forebrain P2 fraction after 90 mins by liquid scintillation counting analysis.
Experiment [3] can be described thus: Displacement of [3H]epibatidine from (alpha1)2beta1gammadelta nAChR in Torpedo californica electroplax after 90 mins by liquid scintillation counting analysis. More on the design: species or system Tetronarce californica. Put shortly: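 Torpedo californica electroplax membranes (60–70 µg) incubated with (±)-[3H]epibatidine and 6–9 test concentrations in HSS buffer, 90 min at 22 °C. 300 µM (−)-nicotine defined non-specific binding. PEI-presoaked glass fibre filtration, scintillation counting; duplicate to quadruplicate, 2–10 independent experiments.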

A short description of experiment [4]: Displacement of [3H]epibatidine from alpha3beta4 nAChR in calf adrenal membranes fraction after 90 mins by liquid scintillation counting analysis. Type of experiment: cell membranes, Bos taurus. The essentials:
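Calf adrenal membranes (60–70 µg) in HSS buffer with 0.5 nM (±)-[3H]epibatidine, 6–9 test concentrations, 90 min at 22 °C. Non-specific binding with 300 µM (−)-nicotine. PEI-presoaked glass fibre filtration, liquid scintillation read-out; duplicate to quadruplicate, 2–10 independent experiments.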

Sequence of Neuronal acetylcholine receptor subunit alpha-7 (Q05941 whole entry): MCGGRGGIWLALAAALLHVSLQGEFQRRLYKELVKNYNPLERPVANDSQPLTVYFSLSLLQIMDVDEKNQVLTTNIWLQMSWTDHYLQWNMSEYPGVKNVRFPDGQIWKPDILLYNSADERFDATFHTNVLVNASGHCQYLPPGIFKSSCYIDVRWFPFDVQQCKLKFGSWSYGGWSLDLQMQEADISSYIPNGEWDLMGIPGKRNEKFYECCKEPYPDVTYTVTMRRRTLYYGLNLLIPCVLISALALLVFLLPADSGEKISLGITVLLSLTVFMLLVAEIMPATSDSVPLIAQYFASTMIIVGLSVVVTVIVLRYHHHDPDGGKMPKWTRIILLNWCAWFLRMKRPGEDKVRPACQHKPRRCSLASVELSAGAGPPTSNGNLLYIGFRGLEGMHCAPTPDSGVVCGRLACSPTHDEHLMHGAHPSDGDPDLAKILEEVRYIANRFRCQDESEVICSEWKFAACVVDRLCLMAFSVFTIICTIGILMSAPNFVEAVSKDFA
Sequence of Neuronal acetylcholine receptor; alpha4/beta2 (P09483 whole entry): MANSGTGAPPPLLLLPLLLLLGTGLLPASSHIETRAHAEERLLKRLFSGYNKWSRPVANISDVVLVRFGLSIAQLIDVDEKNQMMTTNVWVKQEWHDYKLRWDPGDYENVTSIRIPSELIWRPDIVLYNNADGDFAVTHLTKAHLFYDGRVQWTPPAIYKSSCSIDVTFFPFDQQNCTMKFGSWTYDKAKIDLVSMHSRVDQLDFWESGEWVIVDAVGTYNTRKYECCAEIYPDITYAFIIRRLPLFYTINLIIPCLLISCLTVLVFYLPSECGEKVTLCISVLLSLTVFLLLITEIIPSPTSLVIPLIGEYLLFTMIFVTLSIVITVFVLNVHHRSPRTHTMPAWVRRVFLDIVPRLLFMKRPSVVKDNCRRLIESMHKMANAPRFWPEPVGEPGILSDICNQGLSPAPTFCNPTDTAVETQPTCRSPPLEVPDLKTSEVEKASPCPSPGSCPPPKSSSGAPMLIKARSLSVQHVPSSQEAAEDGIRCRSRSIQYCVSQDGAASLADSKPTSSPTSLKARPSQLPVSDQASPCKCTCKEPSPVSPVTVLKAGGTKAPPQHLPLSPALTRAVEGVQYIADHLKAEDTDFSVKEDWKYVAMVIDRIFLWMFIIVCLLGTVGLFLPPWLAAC
Sequence of Neuronal acetylcholine receptor; alpha4/beta2 (P12390 whole entry): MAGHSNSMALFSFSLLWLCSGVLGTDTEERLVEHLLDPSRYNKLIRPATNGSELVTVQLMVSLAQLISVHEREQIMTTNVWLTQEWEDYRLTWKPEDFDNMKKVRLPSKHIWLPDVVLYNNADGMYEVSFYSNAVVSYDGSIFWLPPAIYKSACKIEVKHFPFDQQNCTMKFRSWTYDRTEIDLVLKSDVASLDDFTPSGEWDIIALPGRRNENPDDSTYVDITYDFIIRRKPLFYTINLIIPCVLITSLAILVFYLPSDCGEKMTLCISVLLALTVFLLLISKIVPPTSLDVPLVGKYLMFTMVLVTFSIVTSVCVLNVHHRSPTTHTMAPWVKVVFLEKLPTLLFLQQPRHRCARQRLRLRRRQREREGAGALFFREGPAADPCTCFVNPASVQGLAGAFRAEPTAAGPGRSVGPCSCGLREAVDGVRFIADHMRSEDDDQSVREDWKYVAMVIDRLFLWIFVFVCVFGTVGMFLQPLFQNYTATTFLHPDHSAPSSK

As to `O=C(c1cccc2ccccc12)N1C[C@@H]2CNC[C@@H](C2)C1`, the Ki in experiment [1] and in experiment [2] was > 10 µM each time.

Regarding `O=C(c1ccc(Cl)cc1)N1C[C@@H]2CNC[C@@H](C2)C1`, the results for the Ki in experiment [1] and in experiment [2] were 0.13 µM and > 10 µM, respectively.

For the compound `O=C(N1CCC(Cc2ccccc2)CC1)N1C[C@@H]2CNC[C@@H](C2)C1`, the Ki in experiment [3] is > 5 µM; in experiment [1], > 10 µM; in experiment [2], > 5 µM; in experiment [4], > 10 µM.

Regarding `N#Cc1ccc(S(=O)(=O)N2C[C@@H]3CNC[C@@H](C3)C2)cc1`, the figures for the inhibition constant Ki in experiment [1], in experiment [2] and in experiment [4] were 0.645 µM, > 10 µM and > 10 µM, respectively.

Take `c1ccc(CN2C[C@@H]3CNC[C@@H](C3)C2)cc1`: the inhibition constant (Ki) in experiment [3] is > 10 µM; in experiment [1] it was > 10 µM; in experiment [2], > 5 µM; in experiment [4], 0.57 µM.

Turning to `O=C(c1ccccc1Cl)N1C[C@@H]2CNC[C@@H](C2)C1`, the Ki in experiment [1] is > 10 µM.

For `O=S(=O)(c1ccc(Br)cc1)N1C[C@@H]2CNC[C@@H](C2)C1`, the Ki in experiment [1] is > 5 µM.

Regarding `O=S(=O)(c1ccccc1)N1C[C@@H]2CNC[C@@H](C2)C1`, the inhibitory constant (Ki) was > 5 µM in experiment [1], > 10 µM in experiment [2] and > 10 µM in experiment [4].

As to `O=C(c1cccc(C(F)(F)F)c1)N1C[C@@H]2CNC[C@@H](C2)C1`, the Ki in experiment [3] was > 10 µM; in experiment [1], 0.147 µM; in experiment [4], > 3 µM.

Compound `Cn1cccc1C(=O)N1C[C@@H]2CNC[C@@H](C2)C1` gave a Ki in experiment [1] of 0.662 µM.

Consider `COc1ccc(C(=O)N2C[C@@H]3CNC[C@@H](C3)C2)c(OC)c1`, for which the inhibition constant Ki in experiment [3] was > 10 µM; in experiment [1] it was > 1 µM; in experiment [2], > 5 µM; in experiment [4], > 5 µM.

Regarding `O=C(c1ccc2ccccc2n1)N1C[C@@H]2CNC[C@@H](C2)C1`, the results for the Ki in experiment [3] and in experiment [1] were > 10 µM and > 1 µM, respectively.

For the compound `O=C(c1ccc(O)cc1)N1C[C@@H]2CNC[C@@H](C2)C1`, the Ki in experiment [1] was 0.105 µM; in experiment [2], > 1 µM.

With `O=C(c1cnccn1)N1C[C@@H]2CNC[C@@H](C2)C1`, the Ki in experiment [3] was > 10 µM; in experiment [1], 0.0732 µM; in experiment [2] it was > 10 µM; in experiment [4], > 10 µM.

`Cc1ccc(C(=O)N2C[C@@H]3CNC[C@@H](C3)C2)cc1`: the inhibition constant Ki in experiment [3] was > 10 µM; in experiment [1] it was 0.221 µM; in experiment [2] it was > 10 µM; in experiment [4] it was > 5 µM.

Turning to `O=C(c1cccs1)N1C[C@@H]2CNC[C@@H](C2)C1`, the Ki in experiment [3] was > 10 µM; in experiment [1], 0.0176 µM; in experiment [2], > 10 µM; in experiment [4] it was > 10 µM.

In the case of `N#Cc1ccc(C(=O)N2C[C@@H]3CNC[C@@H](C3)C2)cc1`, the Ki in experiment [3] is > 5 µM; in experiment [1], 0.0207 µM; in experiment [2], > 10 µM; in experiment [4], > 10 µM.

For the compound `O=C(c1ccnc2ccccc12)N1C[C@@H]2CNC[C@@H](C2)C1`, the inhibition constant (Ki) in experiment [3] was > 10 µM; in experiment [1] it was 0.162 µM; in experiment [4] it was > 5 µM.

For `N#Cc1cccc(S(=O)(=O)N2C[C@@H]3CNC[C@@H](C3)C2)c1`, the figures for the Ki in experiment [1], in experiment [2] and in experiment [4] were 0.97 µM, > 10 µM and > 10 µM, respectively.

Take `CCN1C[C@H]2C[C@@H](C1)CN(C(C)=O)C2`: the Ki in experiment [1] is > 5 µM.

As to `O=C(c1cccc(Cl)c1)N1C[C@@H]2CNC[C@@H](C2)C1`, in experiment [1], the Ki was > 1 µM.

As for `CCN(CC)C(=O)N1C[C@@H]2CNC[C@@H](C2)C1`, in experiment [1], the Ki is > 3 µM.

In the case of `Cc1ccccc1C(=O)N1C[C@@H]2CNC[C@@H](C2)C1`, the Ki in experiment [3], in experiment [1], in experiment [2] and in experiment [4] was > 10 µM throughout.

In the case of `O=C(c1cncc(Br)c1)N1C[C@@H]2CNC[C@@H](C2)C1`, the Ki in experiment [3] was > 10 µM; in experiment [1] it was 0.292 µM; in experiment [2], > 10 µM; in experiment [4], > 5 µM.

`O=C(c1c[nH]c2ccccc12)N1C[C@@H]2CNC[C@@H](C2)C1`: the Ki in experiment [3], in experiment [1], in experiment [2] and in experiment [4] was > 10 µM throughout.

As for `O=C(c1ccccc1[N+](=O)[O-])N1C[C@@H]2CNC[C@@H](C2)C1`, the Ki in experiment [3], in experiment [1], in experiment [2] and in experiment [4] was > 10 µM in each case.

In experiment [1], `O=C(c1ccc2[nH]ccc2c1)N1C[C@@H]2CNC[C@@H](C2)C1` came in with a Ki of 1.8 µM.

Regarding `CS(=O)(=O)N1C[C@@H]2CNC[C@@H](C2)C1`, the inhibition constant Ki in experiment [3] was > 10 µM; in experiment [1], > 5 µM.

Take `O=C(c1ccc(Cl)nc1)N1C[C@@H]2CNC[C@@H](C2)C1`: the Ki is 0.194 µM in experiment [1] and > 1 µM in experiment [4].

Consider `CN(C)C(=O)N1C[C@@H]2CNC[C@@H](C2)C1`, for which the Ki in experiment [1] is 0.499 µM; in experiment [4], > 1 µM.

Take `O=C(N1CCCC1)N1C[C@@H]2CNC[C@@H](C2)C1`: the inhibitory constant (Ki) in experiment [3] is > 10 µM; in experiment [1], > 5 µM; in experiment [2], > 10 µM; in experiment [4], > 10 µM.

As for `O=C(c1cc2ccccc2[nH]1)N1C[C@@H]2CNC[C@@H](C2)C1`, the Ki in experiment [3], in experiment [1], in experiment [2] and in experiment [4] was > 10 µM each time.

As for `CC(=O)N1C[C@@H]2C[C@@H](CN(C)C2)C1`, affinity in experiment [1] was put at a Ki of 0.2 µM.

Take `O=C(c1cccc(F)c1)N1C[C@@H]2CNC[C@@H](C2)C1`: the figures for the inhibitory constant (Ki) in experiment [3], in experiment [1] and in experiment [4] were > 10 µM, 0.386 µM and > 5 µM, respectively.

`O=C(N1CCOCC1)N1C[C@@H]2CNC[C@@H](C2)C1` displayed a Ki in experiment [1] of 3.8 µM.

Take `O=C(c1ccc2ncccc2c1)N1C[C@@H]2CNC[C@@H](C2)C1`: the inhibition constant (Ki) in experiment [1] was 0.0813 µM; in experiment [2], > 10 µM; in experiment [4] it was > 5 µM.

In the case of `CCCN1C[C@H]2C[C@@H](C1)CN(C(C)=O)C2`, the Ki in experiment [1] was > 5 µM.

`O=C(C1CCCCC1)N1C[C@@H]2CNC[C@@H](C2)C1`: the Ki in experiment [3] was > 10 µM; in experiment [1] it was > 5 µM; in experiment [2] it was > 10 µM; in experiment [4], > 5 µM.

Consider `O=[N+]([O-])c1ccc(S(=O)(=O)N2C[C@@H]3CNC[C@@H](C3)C2)cc1`, for which the Ki is > 10 µM in experiment [3], 0.135 µM in experiment [1], > 10 µM in experiment [2] and 5.7 µM in experiment [4].

For the compound `O=C(c1cccnc1)N1C[C@@H]2CNC[C@@H](C2)C1`, the Ki in experiment [3] was > 10 µM; in experiment [1], 0.455 µM; in experiment [2], > 10 µM; in experiment [4], > 10 µM.

Regarding `O=C(c1ccc2cn[nH]c2c1)N1C[C@@H]2CNC[C@@H](C2)C1`, the Ki in experiment [1] is 0.205 µM.

With `O=C(c1ccccc1)N1C[C@@H]2CNC[C@@H](C2)C1`, the Ki in experiment [3] is > 10 µM; in experiment [1] it was 0.454 µM; in experiment [2], > 10 µM; in experiment [4], > 5 µM.

On to `O=C(c1ccc(Br)cc1)N1C[C@@H]2CNC[C@@H](C2)C1`, for which the values for the inhibition constant Ki in experiment [1], in experiment [2] and in experiment [4] were 0.138 µM, > 10 µM and > 10 µM, respectively.

Regarding `Cc1ccc(S(=O)(=O)N2C[C@@H]3CNC[C@@H](C3)C2)cc1`, the Ki in experiment [1] was 0.858 µM; in experiment [2], > 10 µM; in experiment [4] it was > 10 µM.

`O=C(c1ccc(F)cc1)N1C[C@@H]2CNC[C@@H](C2)C1`: the Ki in experiment [3] is > 10 µM; in experiment [1], 0.197 µM; in experiment [2] it was > 10 µM; in experiment [4], > 10 µM.

Take `O=C(c1cccc([N+](=O)[O-])c1)N1C[C@@H]2CNC[C@@H](C2)C1`: the Ki was > 10 µM in experiment [3], > 2 µM in experiment [1], > 10 µM in experiment [2] and > 10 µM in experiment [4].

As for `O=C(c1ccc2ccccc2c1)N1C[C@@H]2CNC[C@@H](C2)C1`, the Ki in experiment [1] is 0.447 µM; in experiment [2], > 10 µM; in experiment [4], > 10 µM.

Turning to `CC(C)(C)c1ccc(C(=O)N2C[C@@H]3CNC[C@@H](C3)C2)cc1`, the Ki in experiment [3], in experiment [1], in experiment [2] and in experiment [4] was > 10 µM in each case.

For `O=C(c1ccc([N+](=O)[O-])cc1)N1C[C@@H]2CNC[C@@H](C2)C1`, the Ki in experiment [3] was > 5 µM; in experiment [1] it was 0.0159 µM; in experiment [2] it was 1.73 µM; in experiment [4], 4.2 µM.

`CC(C)(C)OC(=O)N1C[C@@H]2CNC[C@@H](C2)C1`: the Ki is > 10 µM in experiment [3], 0.045 µM in experiment [1], > 5 µM in experiment [2] and 1.28 µM in experiment [4].
